The values that follow come from ChEMBL document CHEMBL1130135, “Use of conformationally restricted benzamidines as arginine surrogates in the design of platelet GPIIb-IIIa receptor antagonists” (J Med Chem, 1997).

Usually IC50 stands for the concentration that gives 50% inhibition.

Where only a bound is given, the exact number is not on record here.

T1 sequence (P05106 27-788 limits assumed): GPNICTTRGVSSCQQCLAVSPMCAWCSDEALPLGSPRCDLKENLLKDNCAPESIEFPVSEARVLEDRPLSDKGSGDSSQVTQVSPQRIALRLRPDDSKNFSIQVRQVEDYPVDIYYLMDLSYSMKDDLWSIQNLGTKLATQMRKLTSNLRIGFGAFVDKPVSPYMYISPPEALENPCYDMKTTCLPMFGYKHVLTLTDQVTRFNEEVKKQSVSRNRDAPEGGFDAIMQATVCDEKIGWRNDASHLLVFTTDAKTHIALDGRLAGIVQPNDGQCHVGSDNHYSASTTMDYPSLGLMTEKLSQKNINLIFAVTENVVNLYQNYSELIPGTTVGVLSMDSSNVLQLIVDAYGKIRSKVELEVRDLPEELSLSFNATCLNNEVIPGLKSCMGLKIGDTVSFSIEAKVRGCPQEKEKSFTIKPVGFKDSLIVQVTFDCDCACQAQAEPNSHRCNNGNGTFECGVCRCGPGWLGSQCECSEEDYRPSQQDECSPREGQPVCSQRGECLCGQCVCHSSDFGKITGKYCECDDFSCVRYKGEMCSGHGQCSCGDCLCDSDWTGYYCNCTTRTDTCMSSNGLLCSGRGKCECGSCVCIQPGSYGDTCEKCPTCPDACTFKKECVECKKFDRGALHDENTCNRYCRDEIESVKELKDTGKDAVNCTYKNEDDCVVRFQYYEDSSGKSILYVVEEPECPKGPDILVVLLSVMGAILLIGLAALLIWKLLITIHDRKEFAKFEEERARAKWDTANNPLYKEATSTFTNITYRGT
T1 sequence (P08514 32-887 limits assumed): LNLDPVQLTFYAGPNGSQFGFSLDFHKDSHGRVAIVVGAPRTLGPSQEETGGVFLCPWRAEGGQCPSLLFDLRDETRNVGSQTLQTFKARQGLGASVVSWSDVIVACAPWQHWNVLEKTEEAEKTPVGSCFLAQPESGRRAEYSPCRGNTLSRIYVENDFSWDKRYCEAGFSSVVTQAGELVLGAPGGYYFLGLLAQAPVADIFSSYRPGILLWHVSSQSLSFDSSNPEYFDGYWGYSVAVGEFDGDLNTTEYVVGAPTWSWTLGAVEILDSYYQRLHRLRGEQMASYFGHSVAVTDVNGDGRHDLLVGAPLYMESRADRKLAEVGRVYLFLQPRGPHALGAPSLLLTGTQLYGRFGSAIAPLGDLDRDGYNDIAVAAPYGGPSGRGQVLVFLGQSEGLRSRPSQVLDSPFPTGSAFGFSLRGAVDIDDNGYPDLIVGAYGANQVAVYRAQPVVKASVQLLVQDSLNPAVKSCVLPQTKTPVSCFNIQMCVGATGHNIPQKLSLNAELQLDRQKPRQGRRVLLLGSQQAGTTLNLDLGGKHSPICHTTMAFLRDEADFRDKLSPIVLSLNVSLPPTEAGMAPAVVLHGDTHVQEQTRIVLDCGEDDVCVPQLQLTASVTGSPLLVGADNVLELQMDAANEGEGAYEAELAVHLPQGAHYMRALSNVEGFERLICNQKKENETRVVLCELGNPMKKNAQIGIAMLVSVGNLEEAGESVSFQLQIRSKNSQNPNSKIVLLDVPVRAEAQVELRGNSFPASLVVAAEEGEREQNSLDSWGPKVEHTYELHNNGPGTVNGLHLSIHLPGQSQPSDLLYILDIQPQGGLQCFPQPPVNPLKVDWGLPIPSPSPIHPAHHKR
T1 sequence (P08514 891-1039 limits assumed): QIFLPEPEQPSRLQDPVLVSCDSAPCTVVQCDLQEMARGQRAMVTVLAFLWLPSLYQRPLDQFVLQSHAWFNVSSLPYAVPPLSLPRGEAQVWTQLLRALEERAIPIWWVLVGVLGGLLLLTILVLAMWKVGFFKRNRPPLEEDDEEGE
Chain of Integrin alpha-V/beta-3 (P05106 27-788 limits assumed): as the sequence (P05106 27-788 limits assumed) above
Chain of Integrin alpha-V/beta-3 (P06756 31-889 limits assumed): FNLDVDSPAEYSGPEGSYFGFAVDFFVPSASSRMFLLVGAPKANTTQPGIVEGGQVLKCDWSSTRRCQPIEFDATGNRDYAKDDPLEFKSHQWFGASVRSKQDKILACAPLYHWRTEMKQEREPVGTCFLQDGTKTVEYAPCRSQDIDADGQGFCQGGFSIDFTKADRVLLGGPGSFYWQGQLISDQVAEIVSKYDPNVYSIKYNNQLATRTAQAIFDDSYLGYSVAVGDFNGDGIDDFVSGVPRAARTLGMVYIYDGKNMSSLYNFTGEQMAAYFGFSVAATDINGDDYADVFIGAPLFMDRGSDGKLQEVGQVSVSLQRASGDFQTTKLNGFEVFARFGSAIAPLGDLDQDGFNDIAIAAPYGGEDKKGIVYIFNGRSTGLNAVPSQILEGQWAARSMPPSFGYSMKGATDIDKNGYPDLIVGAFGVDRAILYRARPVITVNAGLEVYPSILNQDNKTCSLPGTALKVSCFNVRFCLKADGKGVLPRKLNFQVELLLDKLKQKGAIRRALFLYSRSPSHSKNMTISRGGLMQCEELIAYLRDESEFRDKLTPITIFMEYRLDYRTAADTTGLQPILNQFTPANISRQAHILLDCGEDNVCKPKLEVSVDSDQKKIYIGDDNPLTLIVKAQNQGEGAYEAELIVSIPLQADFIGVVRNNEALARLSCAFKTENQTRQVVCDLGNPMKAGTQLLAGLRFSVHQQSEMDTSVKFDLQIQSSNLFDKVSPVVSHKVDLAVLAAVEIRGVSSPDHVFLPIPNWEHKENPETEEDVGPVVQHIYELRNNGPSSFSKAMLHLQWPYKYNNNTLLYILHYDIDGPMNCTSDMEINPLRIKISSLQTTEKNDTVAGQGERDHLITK
Chain of Integrin alpha-V/beta-3 (P06756 891-1048 limits assumed): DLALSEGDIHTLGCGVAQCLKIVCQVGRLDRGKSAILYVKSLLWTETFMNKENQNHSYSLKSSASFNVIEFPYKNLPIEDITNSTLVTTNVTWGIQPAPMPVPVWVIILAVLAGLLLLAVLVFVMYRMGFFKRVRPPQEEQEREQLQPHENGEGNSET

One assay deals with T1, Integrin alpha-IIb/beta-3 (Homo sapiens, UniProt P05106+P08514). Description: Inhibition of fibrinogen binding to purified Fibrinogen Receptor preparation in enzyme-linked immunosorbent assay (ELISA). In kind it is protein-complex assay. In outline:
(§1)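 ELISA on purified human platelet GPIIb-IIIa with biotinylated fibrinogen as the ligand. Bound fibrinogen was detected with alkaline phosphatase-labeled goat anti-biotin and p-nitrophenyl phosphate substrate. Some runs added BSA at 4.5% (w/v) as a stand-in for plasma albumin.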
On the technique in general: ELISA stands for enzyme-linked immunosorbent assay.
Regarding `N=C(N)c1ccc2oc(C(=O)NCCCCCCCC(=O)O)cc2c1`, the 50% inhibitory concentration (IC50) turned out to be 3.3 µM.

Another assay concerns the target T1, Integrin alpha-IIb/beta-3. Description: Antagonism of fibrinogen binding to a purified human fibrinogen receptor preparation. In kind it is protein-complex assay. In outline:
as §1
`N=C(N)c1ccc2[nH]c(C(=O)NCc3ccc(CCC(=O)O)cc3)cc2c1`: the IC50 was determined as 4 µM. Still for that read-out and setting: with `Cc1c(C(=O)NCCCCCCC(=O)O)[nH]c2ccc(C(=N)N)cc12` the figure was 1.7 µM. `N=C(N)c1ccc2sc(C(=O)NCCCCCCC(=O)O)cc2c1` gave an IC50 of 0.85 µM.

In the case of `N=C(N)c1ccc2[nH]c(C(=O)NCCC(=O)NCCC(=O)O)cc2c1`, the 50% inhibitory concentration (IC50) stood at 0.76 µM. Still for that read-out and setting: with `N=C(N)c1ccc2[nH]c(C(=O)NCC(=O)NCCCC(=O)O)cc2c1` the figure was 9.9 µM; with `Cn1c(C(=O)NCCCCCCC(=O)O)cc2cc(C(=N)N)ccc21`, 2.9 µM. On the same count and under the same terms, as for `CN(CCCCCCC(=O)O)C(=O)c1cc2cc(C(=N)N)ccc2[nH]1`, the figure is 0.34 µM; as for `CCC(CCCCCNC(=O)c1cc2cc(C(=N)N)ccc2[nH]1)C(=O)O` (stereo not drawn), 27 µM; as for `CCCCC(CCCCNC(=O)c1cc2cc(C(=N)N)ccc2[nH]1)CC(=O)O` (stereo not drawn), 0.79 µM. Still for that read-out and setting: as for `N=C(N)c1ccc2[nH]c(C(=O)NCCCCC(CC(=O)O)c3ccccc3)cc2c1` (stereo not drawn), the figure is 0.46 µM. For `N=C(N)c1ccc2[nH]c(C(=O)NCCCC(=O)NCC(=O)O)cc2c1`, the IC50 stood at 7.4 µM.

`CC(CCCCCNC(=O)c1cc2cc(C(=N)N)ccc2[nH]1)C(=O)O` (stereo not drawn) registered an IC50 of 6.9 µM.

The compound `N=C(N)c1ccc2oc(C(=O)NCCCCCC(=O)O)cc2c1` returned an IC50 of 2.3 µM. On the same count and under the same terms, as for `CC(CCCCNC(=O)c1cc2cc(C(=N)N)ccc2[nH]1)CC(=O)O` (stereo not drawn), the figure is 0.31 µM. On the same count and under the same terms, with `CCC(CCCCNC(=O)c1cc2cc(C(=N)N)ccc2[nH]1)CC(=O)O` (stereo not drawn) the figure was 0.44 µM. The same measure, in the same setting: with `N=C(N)c1ccc2cc(C(=O)NCCCCCCC(=O)O)oc2c1` the figure was 1.1 µM; with `N=C(N)c1ccc(OCC(=O)NCCCCCCC(=O)O)cc1`, 1.1 µM; with `CCCCCCC(CCCCNC(=O)c1cc2cc(C(=N)N)ccc2[nH]1)CC(=O)O` (stereo not drawn), 0.59 µM. Compound `N=C(N)c1ccc2c(C(=O)NCCCCCCC(=O)O)[nH]nc2c1` had an IC50 of 0.02 µM.

Another assay has as its target Integrin alpha-V/beta-3 (Homo sapiens, UniProt P05106+P06756). In words: Inhibition of adhesive protein binding to alphaV-beta3 vitronectin receptor using ELISA. In kind it is protein-complex assay. In outline: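 Vitronectin receptor ELISA on purified human placenta αvβ3 with biotinylated vitronectin as the ligand. Detection used alkaline phosphatase-labeled goat anti-biotin and p-nitrophenol phosphate. Compounds were tested up to 100 μM.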
Regarding `N=C(N)c1ccc2c(C(=O)NCCCCCCC(=O)O)c[nH]c2c1`, the concentration for half-maximal inhibition (IC50) was > 100 µM.

As to `N=C(N)c1ccc2oc(C(=O)NCCCCCCC(=O)O)cc2c1`, the half-maximal inhibitory concentration (IC50) is > 100 µM.

As to `N=C(N)c1ccc2c(C(=O)NCCCCCCC(=O)O)[nH]nc2c1`, the IC50 was > 100 µM.
